The IC50 is the concentration needed to halve the response being measured.

Experimental findings from article PMC3131532 (Chemistry & biology, 2011) are described below.

Experiment [1] deals with PfSENP activity in parasite lysates. Nature of the experiment: PfSUMO-pro processing assay in parasite lysates. Format: biochemical, Plasmodium falciparum. To be noted: mixed stage lysates; VEA-260 0–200 µM; NEM 10 mM; hSUMO-VS 10 µM. In short, it runs like this: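 Soluble mixed-stage parasite lysate was pretreated with test compound, NEM or hSUMO-VS, then given PfSUMO-pro substrate. For the library screen, 10 µg lysate was preincubated 30 min at room temperature with 100 µM (final) test compound from a DMSO stock. PfSUMO-pro was then added at 10 µM final for 1 h at 37°C. Reactions were quenched with SDS loading dye, resolved by SDS-PAGE and stained with Gelcode Blue. Controls were DMSO-treated lysate and substrate without lysate.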

Experiment [2] has as its target T1, PfSENP1 (Plasmodium falciparum, UniProt Q8I583). Briefly: PfSUMO-pro cleavage assay with recombinant PfSENP1. Format: biochemical. To be noted: gel assay; VEA-260 0–200 µM; JCP analogs 0–300 µM; NEM 10 mM. The essentials:
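Recombinant PfSENP1, His6-tagged (imidazole-eluted) or untagged (released from CPD fusion with 100 µM InsP6), expressed in E. coli BL21(DE3) for 3 hr at 30°C after 0.1 mM IPTG induction. Enzyme pretreated with test compound or 10 mM N-ethylmaleimide; for the 0–200 µM series, PfSENP1 was 100 nM. PfSUMO-pro then added; reactions run on SDS-PAGE with Coomassie-type staining. No-enzyme substrate lane served as control.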

Experiment [3] addresses T2, UCH-L3 (Homo sapiens, UniProt P15374).
T2 sequence (P15374 1-230): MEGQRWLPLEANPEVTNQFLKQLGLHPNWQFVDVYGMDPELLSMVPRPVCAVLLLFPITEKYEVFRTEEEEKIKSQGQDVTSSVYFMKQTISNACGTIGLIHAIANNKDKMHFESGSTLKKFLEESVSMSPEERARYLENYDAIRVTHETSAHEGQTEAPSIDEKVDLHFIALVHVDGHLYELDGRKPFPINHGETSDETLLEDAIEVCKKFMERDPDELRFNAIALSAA
Briefly: DUB fluorogenic substrate. Format: biochemical. To be noted: read-out: IC50 UCH-L3; substrate LRGG-AFC.

For experiment [4], the target named is T3, hSENP8 (deNEDDylase) (Homo sapiens, UniProt Q96LD8).
T3 sequence (Q96LD8 1-212): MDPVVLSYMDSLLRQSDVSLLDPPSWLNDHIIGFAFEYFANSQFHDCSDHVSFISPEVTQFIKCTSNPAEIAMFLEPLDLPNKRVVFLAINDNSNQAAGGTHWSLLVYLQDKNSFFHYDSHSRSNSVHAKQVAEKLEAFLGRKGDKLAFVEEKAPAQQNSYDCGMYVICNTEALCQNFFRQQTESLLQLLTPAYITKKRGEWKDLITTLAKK
Briefly: fluorogenic substrate. It counts as biochemical. To be noted: read-out: IC50 hSENP8 (deNEDDylase); substrate LRGG-AFC.

Experiment [5] addresses T4, hSENP2 (Homo sapiens, UniProt Q9HC62).
T4 sequence (Q9HC62 1-589): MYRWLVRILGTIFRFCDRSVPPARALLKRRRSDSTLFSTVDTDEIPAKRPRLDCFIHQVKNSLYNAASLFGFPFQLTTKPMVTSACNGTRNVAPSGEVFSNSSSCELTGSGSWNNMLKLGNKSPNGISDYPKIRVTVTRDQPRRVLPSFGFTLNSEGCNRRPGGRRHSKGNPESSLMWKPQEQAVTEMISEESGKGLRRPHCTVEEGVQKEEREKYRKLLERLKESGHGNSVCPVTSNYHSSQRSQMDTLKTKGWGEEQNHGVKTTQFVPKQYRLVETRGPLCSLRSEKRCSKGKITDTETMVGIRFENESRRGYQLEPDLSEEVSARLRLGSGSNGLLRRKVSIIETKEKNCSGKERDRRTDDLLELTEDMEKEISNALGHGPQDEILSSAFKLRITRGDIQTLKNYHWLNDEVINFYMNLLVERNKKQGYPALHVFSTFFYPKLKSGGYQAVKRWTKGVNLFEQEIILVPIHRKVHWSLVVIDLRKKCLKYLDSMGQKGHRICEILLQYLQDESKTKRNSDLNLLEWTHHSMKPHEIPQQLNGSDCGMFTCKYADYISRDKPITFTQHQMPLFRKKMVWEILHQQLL
Briefly: SENP fluorogenic substrate. It counts as biochemical. To be noted: read-out: IC50 hSENP2; substrate QTGG-AFC.

Experiment [6] has as its system falcipains 1/2/3. Nature of the experiment: Competition for labeling with activity-based probes. It counts as biochemical, Plasmodium falciparum. To be noted: mixed-stage lysates; VEA-260 0–250 µM. The essentials: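 Mixed-stage P. falciparum total lysates were pretreated with test compound (0–250 µM), or with unlabelled DCG-04 (100 µM) as a competition control, then labelled with 125I-DCG-04. Proteins were resolved by SDS-PAGE, and residual probe labelling was read by autoradiography.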

Experiment [7] deals with T1, PfSENP1. Briefly: SENP fluorogenic substrate. To be noted: read-out: IC50 PfSENP1; substrate QTGG-AFC. It counts as biochemical.
For experiment [8], the target named is T5, hSENP6 (Homo sapiens, UniProt Q9GZR1).
T5 sequence (Q9GZR1 1-1112): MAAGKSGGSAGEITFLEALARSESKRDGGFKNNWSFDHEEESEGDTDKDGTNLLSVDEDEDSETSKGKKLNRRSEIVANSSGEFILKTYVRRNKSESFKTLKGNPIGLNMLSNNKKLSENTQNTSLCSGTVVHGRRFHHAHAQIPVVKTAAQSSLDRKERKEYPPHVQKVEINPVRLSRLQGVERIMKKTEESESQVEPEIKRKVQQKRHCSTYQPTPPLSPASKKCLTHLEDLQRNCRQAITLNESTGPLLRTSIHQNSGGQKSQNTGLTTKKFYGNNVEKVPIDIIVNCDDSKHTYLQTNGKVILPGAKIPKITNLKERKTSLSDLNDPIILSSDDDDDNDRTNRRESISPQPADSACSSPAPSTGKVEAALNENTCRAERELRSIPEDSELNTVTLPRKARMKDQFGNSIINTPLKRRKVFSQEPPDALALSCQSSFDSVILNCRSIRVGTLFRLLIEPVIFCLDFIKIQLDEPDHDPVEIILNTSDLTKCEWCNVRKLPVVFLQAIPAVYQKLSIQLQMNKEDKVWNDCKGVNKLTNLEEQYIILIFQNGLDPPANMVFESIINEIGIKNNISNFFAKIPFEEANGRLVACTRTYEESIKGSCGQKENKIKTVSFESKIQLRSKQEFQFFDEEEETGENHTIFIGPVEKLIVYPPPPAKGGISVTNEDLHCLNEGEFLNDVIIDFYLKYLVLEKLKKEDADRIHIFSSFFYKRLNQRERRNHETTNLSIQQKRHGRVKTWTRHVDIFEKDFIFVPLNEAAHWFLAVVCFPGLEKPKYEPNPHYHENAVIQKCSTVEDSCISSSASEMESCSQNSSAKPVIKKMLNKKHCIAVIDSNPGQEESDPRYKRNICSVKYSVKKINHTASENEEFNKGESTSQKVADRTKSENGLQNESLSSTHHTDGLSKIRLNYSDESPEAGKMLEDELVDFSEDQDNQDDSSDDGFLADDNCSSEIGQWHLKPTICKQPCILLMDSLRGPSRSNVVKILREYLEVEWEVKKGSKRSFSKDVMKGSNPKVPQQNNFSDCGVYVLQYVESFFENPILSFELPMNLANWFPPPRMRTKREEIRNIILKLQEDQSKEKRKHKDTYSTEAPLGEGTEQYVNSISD
Briefly: SENP fluorogenic substrate. It counts as biochemical. To be noted: read-out: IC50 hSENP6; substrate LRGG-AFC.

For experiment [9], the target named is T6, hSENP1 (Homo sapiens, UniProt Q9P0U3).
T6 sequence (Q9P0U3 419-644 limits assumed): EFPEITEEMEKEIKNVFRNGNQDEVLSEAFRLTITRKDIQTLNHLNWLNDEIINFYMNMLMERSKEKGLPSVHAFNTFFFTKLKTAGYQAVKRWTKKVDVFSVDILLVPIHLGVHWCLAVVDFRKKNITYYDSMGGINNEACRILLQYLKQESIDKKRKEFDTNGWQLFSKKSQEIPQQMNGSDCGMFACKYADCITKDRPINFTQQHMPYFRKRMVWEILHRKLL
Briefly: SENP fluorogenic substrate. It counts as biochemical. To be noted: read-out: IC50 hSENP1; substrate QTGG-AFC.

The target in experiment [10] is T1, PfSENP1. Briefly: Reversibility of PfSENP1 inhibition. To be noted: 200 µM inhibitor, 2 hr 37°C, then dilution and Ni-NTA enrichment. Format: biochemical. In short, it runs like this:
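PfSENP1 (200 nM) exposed to test compound (200 µM), N-ethylmaleimide (10 mM) or DMSO for 2 hr at 37°C. Input sample taken. Treated enzyme then diluted, recaptured on Ni2+-NTA and eluted with 300 mM imidazole. Input and eluate each added to PfSUMO-pro; cleavage resolved by SDS-PAGE with protein stain.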

Turning to `CCN1C(=O)C=CC1=O` [NEM, N-ethylmaleimide, reference compound], in experiment [1], the “inhibition of PfSENP activity in parasite lysates” value is recorded as “processing activity could be blocked”. Besides, the “inhibition of PfSUMO-pro cleavage by recombinant PfSENP1” value in [2] was “cleavage was inhibited”.

`O=C(O)c1cccc(C(=O)NCc2ccc(C(=O)NNC(=O)[C@H]3O[C@@H]3C(=O)N(Cc3cccc4ccccc34)Cc3cccc4ccccc34)cc2)c1` [VEA-260]: the IC50 in [3] was about 100 µM; in [4], 9.1 µM; in [5] it was 3.7 µM; in experiment [7] it was 16.2 µM; in experiment [8], over 100 µM; in experiment [9], 7.1 µM. For the same compound, the “inhibition of PfSENP activity in parasite lysates” value in experiment [1] was “as potent as the original JCP-666”. Moreover, in [6], the “inhibition of falcipains (residual probe labeling)” value is given as “did not inhibit any of the falcipains”. Further, in [2], the “inhibition of PfSUMO-pro cleavage by recombinant PfSENP1” value is recorded as “as potent as the original JCP-666”. Also, the “reversibility of PfSENP1 inhibition” value in experiment [10] was “irreversible inhibitor”.
